We go through three molecules from ChEMBL document CHEMBL3745707 (Bioorg Med Chem, 2016).

For one data set, the system named is A549. Description: cells. The following applies: Homo sapiens, A549, 72 h. The class given is functional.
Data set [1] in a line: cells. As to conditions: Homo sapiens, DU-145, 72 h. In kind it is functional, cell-based.
A further data set has as its system Raji. Description: cells. The class given is functional. The following applies: Homo sapiens, 72 h.
For a further data set, the system named is HeLa. The experiment in a line: cells. The following applies: Homo sapiens, 72 h. In kind it is functional.
Another data set has as its system NCI-H1975. Description: cells. The class given is functional. As to conditions: Homo sapiens, NCI-H1975, 72 h.
Data set [2] in a line: cells. As to conditions: Homo sapiens, SK-OV-3, 72 h. In kind it is functional.
A short description of data set [3]: cells. In kind it is functional, U-87MG ATCC. As to conditions: Homo sapiens, U-87 MG, 72 h.
Data set [4] is described as follows: cells. In kind it is functional. As to conditions: Homo sapiens, BT-474, 72 h.
Data set [5] deals with U2OS. Description: Induction of apoptosis in human U2OS cells assessed as increase in caspase 3/7 activity after 24 hrs by caspase Glo assay. The class given is functional, cell-based. Summed up: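 U2OS cells (DMEM, 10% FBS, 37 °C, 5% CO₂) plated at 1–3 × 10⁴ cells/well, left overnight, then exposed 24 h to increasing concentrations, with DMSO control. Caspase 3/7 activity read by Caspase-Glo luminescence; viability measured in parallel with Cell Titer Blue fluorescence.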

For another data set, the system named is MCF7. Description: cells. In kind it is functional. As to conditions: Homo sapiens, MCF7, 72 h.
The subject of data set [6] is U2OS. The experiment in a line: cells. The class given is functional. As to conditions: Homo sapiens, 72 h.
The nature of data set [7]: cells. As to conditions: Homo sapiens, Granta-519, 72 h. In kind it is functional.
Data set [8] can be described thus: cells. The class given is functional. The following applies: Homo sapiens, MIA PaCa-2, 72 h.
A further data set concerns K562. The experiment in a line: cells. The class given is functional, cell-based. As to conditions: Homo sapiens, K562, 72 h.
For a further data set, the system named is SK-MEL-28. Description: cells. The following applies: Homo sapiens, SK-MEL-28, 72 h. In kind it is functional.
For data set [9], the target named is T1, Serine/threonine-protein kinase PLK2 (Homo sapiens, UniProt Q9NYY3). The experiment in a line: Inhibition of human recombinant PLK2 using recombinant dephosphorylated bovine alpha- casein as substrate after 30 mins by scintillation counting analysis in presence of gamma-32P-ATP.
Target sequence in this assay (Q9NYY3 whole entry): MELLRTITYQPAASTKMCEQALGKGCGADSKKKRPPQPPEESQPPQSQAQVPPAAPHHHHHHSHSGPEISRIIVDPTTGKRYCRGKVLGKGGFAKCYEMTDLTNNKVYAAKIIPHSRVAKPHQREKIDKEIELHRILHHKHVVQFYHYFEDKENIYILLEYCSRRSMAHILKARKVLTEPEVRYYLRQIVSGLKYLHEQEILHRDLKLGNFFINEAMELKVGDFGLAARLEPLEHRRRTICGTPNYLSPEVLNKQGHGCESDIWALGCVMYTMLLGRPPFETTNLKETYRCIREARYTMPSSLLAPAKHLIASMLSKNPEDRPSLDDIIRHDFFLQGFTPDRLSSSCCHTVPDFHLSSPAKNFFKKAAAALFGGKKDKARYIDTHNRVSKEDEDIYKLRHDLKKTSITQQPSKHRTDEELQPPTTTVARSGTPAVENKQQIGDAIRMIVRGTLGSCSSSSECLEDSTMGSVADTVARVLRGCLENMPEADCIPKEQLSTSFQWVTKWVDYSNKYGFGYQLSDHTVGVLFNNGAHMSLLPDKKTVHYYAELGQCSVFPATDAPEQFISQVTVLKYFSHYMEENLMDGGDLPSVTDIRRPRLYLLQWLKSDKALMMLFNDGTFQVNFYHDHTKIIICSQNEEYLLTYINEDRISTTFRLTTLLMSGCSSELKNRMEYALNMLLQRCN
A short description of data set [10]: cells. In kind it is functional. As to conditions: Homo sapiens, COLO 205, 72 h.
In data set [11] the target is T2, Tubulin (Bos taurus) (UniProt Q6B856+Q862L2+Q862F3). The experiment in a line: Inhibition of bovine MAP rich tubulin polymerization at 10 uM measured every 2 mins for 30 mins by UV-visible spectrophotometric analysis. The class given is protein assay. Summed up: (§1)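 MAP-rich bovine tubulin at 1.5 mg/mL in 80 mM PIPES pH 6.9, 1 mM GTP, 0.5 mM EGTA, 2 mM MgCl₂. Briefly preincubated with agent or DMSO, then polymerized at 37 °C in a spectrophotometer. Absorbance recorded every 2 min for 30 min; n = 3.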

Data set [12] concerns the target T2, Tubulin (Bos taurus). The experiment in a line: Inhibition of bovine MAP rich tubulin polymerization at 1 uM measured every 2 mins for 30 mins by UV-visible spectrophotometric analysis. In kind it is protein assay. Summed up:
as §1

In data set [13] the target is T1, Serine/threonine-protein kinase PLK2.
Target sequence in this assay (Q9NYY3 whole entry, looked up): as the sequence (Q9NYY3 whole entry) above
For data set [14], the target named is Serine/threonine-protein kinase Nek5 (Homo sapiens, UniProt Q6P3R8). Description: Inhibition of human NEK5 using MBP as substrate.
The target in data set [15] is TRAF2 and NCK-interacting protein kinase (Homo sapiens, UniProt Q9UKE5). The experiment in a line: Inhibition of human TNIK using [RLGRDKYKTLRQIRQ] as substrate.
Data set [16] has as its target T1, Serine/threonine-protein kinase PLK2. Description: Inhibition of human PLK2 using casein as substrate.
Target sequence in this assay (Q9NYY3 whole entry): as above
Data set [17] has as its target Mitogen-activated protein kinase 14 (Homo sapiens, UniProt Q16539). Description: Inhibition of human P38alpha using MBP as substrate.
The target in data set [18] is Serine/threonine-protein kinase PLK1 (Homo sapiens) (UniProt P53350).
Data set [19] concerns the target Fibroblast growth factor receptor 1 (Homo sapiens, UniProt P11362). Description: Inhibition of human FGFR1 using [KKKSPGEYVNIEFG] as substrate.
Data set [20] has as its target Receptor-type tyrosine-protein kinase FLT3 (Homo sapiens, UniProt P36888). The experiment in a line: Inhibition of human FLT3 using [EAIYAAPFAKKK] as substrate.
Data set [21] addresses Cyclin-Y/Cyclin-dependent kinase 16 (Homo sapiens, UniProt Q00536). Description: Inhibition of human CDK16/cyclin Y using RP protein as substrate. The class given is protein-complex assay.
In a further data set the test system is Mus musculus. Description: Toxicity in NCR nu/nu mouse xenografted with human MDA-MB-231 cells assessed as change in body weight at 75 mg/kg, ip administered alternative day. The class given is organism-based. As to conditions: in vivo.
Data set [22] has as its target Fibroblast growth factor receptor 3 (Homo sapiens, UniProt P22607). The experiment in a line: Inhibition of human FGFR3 using poly[Glu:Tyr] (4:1) as substrate.
Data set [23] addresses High affinity nerve growth factor receptor (Homo sapiens, UniProt P04629). Description: Inhibition of human TRKA using poly[Glu:Tyr] (4:1) as substrate.
For data set [24], the target named is Serine/threonine-protein kinase Nek2 (Homo sapiens, UniProt P51955). Description: Inhibition of human NEK2 using MBP as substrate.
Data set [25] deals with Ribosomal protein S6 kinase alpha-1 (Homo sapiens, UniProt Q15418). Description: Inhibition of human RSK1 using [KKLNRTLSVA] as substrate.
The target in data set [26] is Testis-specific serine/threonine-protein kinase 3 (Homo sapiens, UniProt Q96PN8). Description: Inhibition of human TSSK3 using [KKKVSRSGLYRSPSMPENLNRPR] as substrate.
Data set [27] concerns the target Glycogen synthase kinase-3 alpha (Homo sapiens, UniProt P49840). Description: Inhibition of human GSK3alpha using [YRRAAVPPSPSLSRHSSPHQ(pS)EDEEE] as substrate.
Data set [28] has as its target Serine/threonine-protein kinase Nek1 (Homo sapiens, UniProt Q96PY6). The experiment in a line: Inhibition of human NEK1 using MBP as substrate.
For data set [29], the target named is Serine/threonine-protein kinase Nek9 (Homo sapiens, UniProt Q8TD19). The experiment in a line: Inhibition of human NEK9 using MBP as substrate.
The target of the next data set is Ephrin type-A receptor 6 (Homo sapiens, UniProt Q9UF33). Description: Inhibition of human EPHA6 using poly[Glu:Tyr] (4:1) as substrate.

Activity calls are given as the source filed them. The rule behind the calls is not given here.

Sequence of Ephrin type-A receptor 6 (Q9UF33 whole entry): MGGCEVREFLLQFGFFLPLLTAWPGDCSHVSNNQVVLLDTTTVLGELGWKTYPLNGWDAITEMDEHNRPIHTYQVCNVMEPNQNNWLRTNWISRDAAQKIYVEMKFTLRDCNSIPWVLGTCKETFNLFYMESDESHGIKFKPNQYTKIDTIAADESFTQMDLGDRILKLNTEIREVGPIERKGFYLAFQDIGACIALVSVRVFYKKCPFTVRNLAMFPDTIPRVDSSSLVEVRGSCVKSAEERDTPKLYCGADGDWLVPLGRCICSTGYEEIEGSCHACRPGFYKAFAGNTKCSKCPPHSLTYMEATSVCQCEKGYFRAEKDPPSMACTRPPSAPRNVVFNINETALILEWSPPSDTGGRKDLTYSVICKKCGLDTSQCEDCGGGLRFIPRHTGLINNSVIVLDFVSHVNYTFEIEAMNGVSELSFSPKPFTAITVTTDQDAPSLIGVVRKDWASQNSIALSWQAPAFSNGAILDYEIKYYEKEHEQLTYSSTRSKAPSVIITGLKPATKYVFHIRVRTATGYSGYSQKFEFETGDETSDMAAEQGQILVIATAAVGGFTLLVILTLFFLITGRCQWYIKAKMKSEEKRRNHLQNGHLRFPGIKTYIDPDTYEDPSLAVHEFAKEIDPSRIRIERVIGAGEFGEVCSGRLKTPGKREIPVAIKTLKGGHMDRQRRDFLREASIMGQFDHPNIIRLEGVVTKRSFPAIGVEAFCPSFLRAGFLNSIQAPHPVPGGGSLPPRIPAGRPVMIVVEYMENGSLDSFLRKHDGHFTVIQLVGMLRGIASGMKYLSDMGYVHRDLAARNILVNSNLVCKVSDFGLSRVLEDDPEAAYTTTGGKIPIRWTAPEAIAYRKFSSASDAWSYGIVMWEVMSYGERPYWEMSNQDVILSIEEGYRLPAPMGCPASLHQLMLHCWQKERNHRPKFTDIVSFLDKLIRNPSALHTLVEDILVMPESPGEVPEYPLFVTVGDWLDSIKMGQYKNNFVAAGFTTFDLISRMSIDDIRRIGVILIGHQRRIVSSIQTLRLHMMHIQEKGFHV
Sequence of Fibroblast growth factor receptor 1 (P11362 whole entry): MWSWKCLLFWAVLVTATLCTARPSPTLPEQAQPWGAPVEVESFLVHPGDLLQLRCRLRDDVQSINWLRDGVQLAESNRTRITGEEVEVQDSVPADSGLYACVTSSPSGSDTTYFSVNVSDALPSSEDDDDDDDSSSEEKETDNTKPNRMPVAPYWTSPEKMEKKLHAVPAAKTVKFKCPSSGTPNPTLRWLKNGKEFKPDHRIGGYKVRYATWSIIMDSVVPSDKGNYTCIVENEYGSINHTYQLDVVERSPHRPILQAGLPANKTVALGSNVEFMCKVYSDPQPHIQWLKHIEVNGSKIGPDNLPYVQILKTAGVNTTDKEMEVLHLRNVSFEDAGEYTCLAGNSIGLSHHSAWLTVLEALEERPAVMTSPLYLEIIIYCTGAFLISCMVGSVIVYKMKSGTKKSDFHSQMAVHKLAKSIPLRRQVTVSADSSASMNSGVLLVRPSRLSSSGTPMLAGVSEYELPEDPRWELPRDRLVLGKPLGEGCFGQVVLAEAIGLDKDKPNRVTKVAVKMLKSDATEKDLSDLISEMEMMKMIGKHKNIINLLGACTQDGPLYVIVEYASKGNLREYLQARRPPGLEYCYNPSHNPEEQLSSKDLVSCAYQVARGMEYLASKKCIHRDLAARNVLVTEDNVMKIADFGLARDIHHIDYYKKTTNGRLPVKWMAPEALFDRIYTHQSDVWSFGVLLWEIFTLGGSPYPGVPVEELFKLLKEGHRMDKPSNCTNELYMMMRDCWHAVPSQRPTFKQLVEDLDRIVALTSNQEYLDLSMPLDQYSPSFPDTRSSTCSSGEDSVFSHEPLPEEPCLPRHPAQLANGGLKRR
Sequence of TRAF2 and NCK-interacting protein kinase (Q9UKE5 whole entry): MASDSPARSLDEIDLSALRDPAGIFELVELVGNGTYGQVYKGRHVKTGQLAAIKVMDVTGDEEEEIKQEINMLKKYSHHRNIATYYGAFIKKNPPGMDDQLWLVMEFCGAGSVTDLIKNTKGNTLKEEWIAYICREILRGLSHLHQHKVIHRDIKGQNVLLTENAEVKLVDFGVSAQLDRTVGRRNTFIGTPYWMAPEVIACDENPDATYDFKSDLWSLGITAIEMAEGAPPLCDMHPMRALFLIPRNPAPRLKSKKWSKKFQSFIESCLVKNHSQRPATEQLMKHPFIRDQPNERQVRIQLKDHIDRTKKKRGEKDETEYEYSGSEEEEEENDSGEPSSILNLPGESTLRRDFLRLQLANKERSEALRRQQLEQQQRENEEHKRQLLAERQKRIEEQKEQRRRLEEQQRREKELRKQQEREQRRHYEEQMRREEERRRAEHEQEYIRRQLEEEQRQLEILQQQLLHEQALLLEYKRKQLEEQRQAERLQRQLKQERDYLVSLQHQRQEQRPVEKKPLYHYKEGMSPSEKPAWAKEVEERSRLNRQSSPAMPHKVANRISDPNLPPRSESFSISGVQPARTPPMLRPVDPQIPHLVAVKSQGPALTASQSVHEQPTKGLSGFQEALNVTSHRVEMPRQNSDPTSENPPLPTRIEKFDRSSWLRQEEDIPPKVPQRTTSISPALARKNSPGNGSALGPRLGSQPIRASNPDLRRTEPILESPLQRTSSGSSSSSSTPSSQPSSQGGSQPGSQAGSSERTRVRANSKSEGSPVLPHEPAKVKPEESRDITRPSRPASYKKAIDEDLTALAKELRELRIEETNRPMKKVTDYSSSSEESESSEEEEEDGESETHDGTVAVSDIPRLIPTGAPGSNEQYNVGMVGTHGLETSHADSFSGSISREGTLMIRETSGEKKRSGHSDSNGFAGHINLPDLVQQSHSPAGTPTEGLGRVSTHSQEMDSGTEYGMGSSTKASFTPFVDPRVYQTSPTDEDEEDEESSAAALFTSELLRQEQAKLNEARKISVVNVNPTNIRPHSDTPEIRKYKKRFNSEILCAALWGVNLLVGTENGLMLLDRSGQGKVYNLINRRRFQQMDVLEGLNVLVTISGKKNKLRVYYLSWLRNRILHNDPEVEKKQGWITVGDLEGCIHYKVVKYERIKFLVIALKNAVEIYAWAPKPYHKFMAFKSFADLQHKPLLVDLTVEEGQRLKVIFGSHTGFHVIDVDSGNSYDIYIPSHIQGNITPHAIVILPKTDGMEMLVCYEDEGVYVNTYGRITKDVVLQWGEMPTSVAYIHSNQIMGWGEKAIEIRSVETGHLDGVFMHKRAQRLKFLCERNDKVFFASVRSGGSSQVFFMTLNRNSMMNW
Sequence of Serine/threonine-protein kinase PLK1 (Homo sapiens) (P53350 whole entry): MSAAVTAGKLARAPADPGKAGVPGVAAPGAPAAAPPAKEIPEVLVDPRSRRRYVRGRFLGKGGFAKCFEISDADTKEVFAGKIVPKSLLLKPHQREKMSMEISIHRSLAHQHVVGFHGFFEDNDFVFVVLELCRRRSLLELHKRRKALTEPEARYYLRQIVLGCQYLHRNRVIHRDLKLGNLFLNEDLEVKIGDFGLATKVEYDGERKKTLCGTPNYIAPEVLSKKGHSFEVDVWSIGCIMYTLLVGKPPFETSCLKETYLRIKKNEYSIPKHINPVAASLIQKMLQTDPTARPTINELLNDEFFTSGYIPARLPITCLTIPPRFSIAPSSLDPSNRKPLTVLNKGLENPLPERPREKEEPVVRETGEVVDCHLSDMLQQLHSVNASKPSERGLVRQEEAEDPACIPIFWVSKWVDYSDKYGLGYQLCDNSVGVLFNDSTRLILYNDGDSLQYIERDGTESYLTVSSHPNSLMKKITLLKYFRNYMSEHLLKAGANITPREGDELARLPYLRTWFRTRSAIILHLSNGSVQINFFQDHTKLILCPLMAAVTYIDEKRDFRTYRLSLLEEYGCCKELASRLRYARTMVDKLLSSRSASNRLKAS
Sequence of Serine/threonine-protein kinase Nek2 (P51955 whole entry): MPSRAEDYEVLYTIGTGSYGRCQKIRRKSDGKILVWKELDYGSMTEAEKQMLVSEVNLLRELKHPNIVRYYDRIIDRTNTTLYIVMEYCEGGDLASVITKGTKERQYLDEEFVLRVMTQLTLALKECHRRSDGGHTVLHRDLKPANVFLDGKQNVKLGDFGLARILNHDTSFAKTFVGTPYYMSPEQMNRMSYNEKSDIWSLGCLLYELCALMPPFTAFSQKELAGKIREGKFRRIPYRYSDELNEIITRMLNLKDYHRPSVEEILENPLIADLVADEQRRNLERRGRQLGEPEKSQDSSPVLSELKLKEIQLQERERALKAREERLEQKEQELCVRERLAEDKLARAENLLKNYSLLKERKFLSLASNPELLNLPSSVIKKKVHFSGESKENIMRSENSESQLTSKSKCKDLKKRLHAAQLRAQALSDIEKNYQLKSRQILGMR

For `Cn1c(=O)c(S(=O)(=O)c2ccc(F)cc2)cc2cnc(Nc3ccc4[nH]ccc4c3)nc21`, the GI50 (commonly the concentration at which growth is held to half of that of the control) came to 200 nM with A549; 100 nM in the data set on Raji; 75 nM with HeLa; 100 nM with NCI-H1975; 200 nM in the data set “cells [2]”; 400 nM in “cells [3]”. The GI50 in the data set “cells [4]” came to 200 nM; with MCF7, 250 nM; in the data set on U2OS [6] it was 55 nM; in “cells [7]”, 60 nM; in the data set “cells [8]” it was 75 nM; in the data set on SK-MEL-28, 300 nM. For the same molecule, it took 200 nM to inhibit growth in “cells [10]” by half (GI50). In addition, the IC50 (usually the concentration that inhibits the measured activity by half) in “cells [1]” is 300 nM; in the data set on K562, 200 nM; in [9], 1070 nM. The Activity result in the data set on U2OS [5] is “Dose-dependent effect”. Further, the inhibition entry on Tubulin (Bos taurus) [11] was “Active”.
For the molecule `CC[C@]1(O)C[C@H]2CN(CCc3c([nH]c4ccccc34)[C@@](C(=O)OC)(c3cc4c(cc3OC)N(C=O)[C@H]3[C@@](O)(C(=O)OC)[C@H](OC(C)=O)[C@]5(CC)C=CCN6CC[C@]43[C@@H]65)C2)C1`, the inhibition result on Tubulin (Bos taurus) [12] was “Active”.
With `Cn1c(=O)c(S(=O)(=O)c2ccc(F)cc2F)cc2cnc(Nc3ccc4[nH]ccc4c3)nc21`, the values for the ΔTm in data set [13] and in data set [18] were 4.1 °C and 0.2 °C, respectively. In addition, the IC50 in [14] was 4420 nM; in data set [15], > 5000 nM; in data set [16], 374 nM; in data set [17] it was > 10000 nM; in [19], > 5000 nM; in data set [20], > 5000 nM. For the same molecule, the IC50 in [21] was > 10000 nM; in data set [22], > 5000 nM; in data set [23] it was > 5000 nM; in data set [24], 1830 nM; in data set [25], > 5000 nM; in data set [26], > 5000 nM. For the same molecule, the IC50 was > 5000 nM in data set [27]; 310 nM in [9]; 630 nM in [28]; > 5000 nM in data set [29]; > 5000 nM against Ephrin type-A receptor 6. The Activity result is “Non-toxic” with Mus musculus and “Dose-dependent effect” in the data set with U2OS [5]. Moreover, the inhibition entry on Tubulin (Bos taurus) [11] was “inactive”.
